Results from the RNAGym collection of RNA variant scans (doi:10.1126/science.aae0568).
Variants at the floor of the assay were thinned out.

B1: tRNA (parent)
chain: GUUCCGUUGGCGUAAUGGUAACGCGUCUCCCUCCUAAGGAGAAGACUGCGGGUUCGAGUCCCGUACGGAACG

Variants of: B1
Experiment: yeast fitness relative to wild type (ratio to wild type); higher = fitter; tRNA-Arg(CCU), competitive growth, 37 C, YPD
Method in brief: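 Amplicons of the tRNA-Arg(CCU) gene were sequenced, 100-nucleotide paired-end, from the start population and from each end population of a pooled yeast competition. The competition, in six parallel replicates, lasted 24 hours in YPD at 37°C. Fitness relative to wild type was calculated from changes in genotype frequencies. Genotypes had to have ≥ 100 starting reads, and estimates < 0.5 were set to 0.5.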

**Q.** With U3A G12C U13C A69C as the variant, how does the yeast fitness read?
**A.** 0.732

**Q.** With U3A G12C U13C A69U as the variant, how does the yeast fitness read?
**A.** 1.13

**Q.** Which yeast fitness does the source give for U3A G12C U13C C66U here?
**A.** 0.664

**Q.** With U3A G12C U19C as the variant, how does the yeast fitness read?
**A.** ≤ 0.5

**Q.** Which yeast fitness does the source give for U3A G12C U28C G56A C60G here?
**A.** ≤ 0.5

**Q.** Which yeast fitness does the source give for U3A G17A here?
**A.** 0.829

**Q.** With U3A G17A C22U A43C A69C as the variant, how does the yeast fitness read?
**A.** ≤ 0.5

**Q.** For U3A G17A C22U A70C, which yeast fitness is on record?
**A.** 0.528

**Q.** For U3A G17A C22U C46G, which yeast fitness is on record?
**A.** ≤ 0.5

**Q.** Which yeast fitness does the source give for U3A G17A C22U C66U here?
**A.** 0.616

**Q.** Which yeast fitness does the source give for U3A G17A C22U G48A C62A here?
**A.** ≤ 0.5

**Q.** For U3A G17A C22U U64C, which yeast fitness is on record?
**A.** ≤ 0.5

**Q.** Which yeast fitness does the source give for U3A G17C A20C U28A C46A here?
**A.** ≤ 0.5

**Q.** Which yeast fitness does the source give for U3A G17C G38A here?
**A.** 0.557

**Q.** With U3A G18A as the variant, how does the yeast fitness read?
**A.** 0.661

**Q.** For U3A G18A A45G A57C, which yeast fitness is on record?
**A.** ≤ 0.5

**Q.** With U3A G18A C22U A65U as the variant, how does the yeast fitness read?
**A.** ≤ 0.5

**Q.** For U3A G18A C22U C61A, which yeast fitness is on record?
**A.** ≤ 0.5

**Q.** Which yeast fitness does the source give for U3A G18A C22U U64C here?
**A.** ≤ 0.5

**Q.** For U3A G18A C22U U64C A70G, which yeast fitness is on record?
**A.** ≤ 0.5

**Q.** Which yeast fitness does the source give for U3A G18C A43C G58C here?
**A.** ≤ 0.5

**Q.** Which yeast fitness does the source give for U3A G18C U28A here?
**A.** ≤ 0.5

**Q.** For U3A G23A A69C, which yeast fitness is on record?
**A.** 0.571

**Q.** For U3A G23C, which yeast fitness is on record?
**A.** 0.653

**Q.** With U3A G25A as the variant, how does the yeast fitness read?
**A.** 1.09

**Q.** For U3A G25A A69C, which yeast fitness is on record?
**A.** 0.773

**Q.** For U3A G25A C49G A65G, which yeast fitness is on record?
**A.** ≤ 0.5

**Q.** For U3A G25A C49G A65G A69U, which yeast fitness is on record?
**A.** ≤ 0.5

**Q.** Which yeast fitness does the source give for U3A G25A G58A here?
**A.** 0.782

**Q.** For U3A G25C C34U G41A C49G, which yeast fitness is on record?
**A.** ≤ 0.5

**Q.** Which yeast fitness does the source give for U3A G25C G67C here?
**A.** 0.567

**Q.** For U3A G38A A57U C62U, which yeast fitness is on record?
**A.** ≤ 0.5

**Q.** For U3A G38A C66U, which yeast fitness is on record?
**A.** ≤ 0.5

**Q.** With U3A G38A G48A as the variant, how does the yeast fitness read?
**A.** 0.54

**Q.** For U3A G38C, which yeast fitness is on record?
**A.** 0.611

**Q.** With U3A G38C C49U as the variant, how does the yeast fitness read?
**A.** ≤ 0.5

**Q.** For U3A G39A, which yeast fitness is on record?
**A.** 0.888

**Q.** For U3A G39C, which yeast fitness is on record?
**A.** 0.822

**Q.** With U3A G41A as the variant, how does the yeast fitness read?
**A.** 0.754

**Q.** Which yeast fitness does the source give for U3A G41A A69U here?
**A.** 0.617

**Q.** With U3A G41C as the variant, how does the yeast fitness read?
**A.** 0.694

**Q.** Which yeast fitness does the source give for U3A G41C U53G here?
**A.** ≤ 0.5

**Q.** With U3A G44A A45C U53A C55A U59C C62U as the variant, how does the yeast fitness read?
**A.** 0.534

**Q.** For U3A G44C, which yeast fitness is on record?
**A.** 0.879

**Q.** Which yeast fitness does the source give for U3A G48A here?
**A.** 0.844

**Q.** For U3A G48A C49G, which yeast fitness is on record?
**A.** 0.574

**Q.** With U3A G48A G67A as the variant, how does the yeast fitness read?
**A.** 0.541

**Q.** Which yeast fitness does the source give for U3A G48C here?
**A.** 0.842

**Q.** Which yeast fitness does the source give for U3A G48C C55A C66G G67C here?
**A.** ≤ 0.5

**Q.** For U3A G50A, which yeast fitness is on record?
**A.** 0.853

**Q.** Which yeast fitness does the source give for U3A G50C here?
**A.** 0.727

**Q.** With U3A G51A A65G A69C as the variant, how does the yeast fitness read?
**A.** 0.544

**Q.** For U3A G51A U53C, which yeast fitness is on record?
**A.** 0.648

**Q.** With U3A G51C as the variant, how does the yeast fitness read?
**A.** ≤ 0.5

**Q.** Which yeast fitness does the source give for U3A G52A C60A A69G here?
**A.** ≤ 0.5

**Q.** For U3A G52C, which yeast fitness is on record?
**A.** 0.645

**Q.** Which yeast fitness does the source give for U3A G58C here?
**A.** 0.987

**Q.** Which yeast fitness does the source give for U3A G58C C60U C66G here?
**A.** ≤ 0.5

**Q.** Which yeast fitness does the source give for U3A G68C here?
**A.** 0.822

**Q.** Which yeast fitness does the source give for U3A G68C A69C here?
**A.** ≤ 0.5

**Q.** For U3A U7A A15C C55G, which yeast fitness is on record?
**A.** ≤ 0.5

**Q.** With U3A U7A A69U as the variant, how does the yeast fitness read?
**A.** ≤ 0.5

**Q.** With U3A U7A C22U C49A as the variant, how does the yeast fitness read?
**A.** ≤ 0.5

**Q.** With U3A U7A C30U G50C U59C as the variant, how does the yeast fitness read?
**A.** ≤ 0.5

**Q.** For U3A U7A C49A, which yeast fitness is on record?
**A.** 0.542

**Q.** For U3A U7A G23C A42C U47A C49G, which yeast fitness is on record?
**A.** ≤ 0.5

**Q.** For U3A U7C C27G C29G C34U, which yeast fitness is on record?
**A.** 0.528

**Q.** Which yeast fitness does the source give for U3A U7C C62G G63C here?
**A.** 0.586

**Q.** Which yeast fitness does the source give for U3A U7G A14U G25A G41C here?
**A.** ≤ 0.5

**Q.** With U3A U8A as the variant, how does the yeast fitness read?
**A.** 0.723

**Q.** Which yeast fitness does the source give for U3A U8A C31G A40C C66U here?
**A.** ≤ 0.5

**Q.** Which yeast fitness does the source give for U3A U8A C31G A40C G58C C62A G68A here?
**A.** ≤ 0.5

**Q.** Which yeast fitness does the source give for U3A U8A G25C C30A U54C here?
**A.** ≤ 0.5

**Q.** Which yeast fitness does the source give for U3A U8A U13C C31G A40C here?
**A.** ≤ 0.5

**Q.** For U3A U8A U32A U47A A57U, which yeast fitness is on record?
**A.** ≤ 0.5

**Q.** Which yeast fitness does the source give for U3A U8C here?
**A.** 0.925

**Q.** Which yeast fitness does the source give for U3A U8C A14C C61U here?
**A.** ≤ 0.5

**Q.** For U3A U8C C30G C33U, which yeast fitness is on record?
**A.** ≤ 0.5

**Q.** Which yeast fitness does the source give for U3A U8C G38C here?
**A.** ≤ 0.5

**Q.** For U3A U8G C27A C61A G67A, which yeast fitness is on record?
**A.** ≤ 0.5

**Q.** For U3A U13A, which yeast fitness is on record?
**A.** 1.04

**Q.** Which yeast fitness does the source give for U3A U13A G23C A36C here?
**A.** 0.529

**Q.** With U3A U13A G23C A36C A70C as the variant, how does the yeast fitness read?
**A.** 0.596

**Q.** With U3A U13C as the variant, how does the yeast fitness read?
**A.** 0.955
